Screening data deposited in PubChem by several laboratories.
This is a sample that favours compounds with a hit; in the whole collection about 1.9% have one here.
HIF activator: HIF pathway transcriptional activation. AID 1910. activation, % at 7.5 µM (by protocol). U2OS HRE-luciferase reporter, luminescence; normalized: DMSO 0%, desferrioxamine 100%. 300,000 compounds, 0.32% hits;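 active means mean activation of at least 10% of the iron chelator positive control signal, with at least half of replicates also reaching 10%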
Hsp70 activator: Hsp70 transcriptional activation, primary screen; 200,000 compounds, 0.04% hits; activation, % at 10 µM; HeLa Hsp70 promoter luciferase reporter, luminescence; scaled: vehicle 0, proteasome-inhibitor control 100%;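 active means activation above the mean across all tested compounds plus 3 SD, cutoff set per campaign, cut at about 5.5% in these data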;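 further: 100% = MG132 at 30 µM as the positive control and 0% = DMSO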
FXN GAA850 act: frataxin GAA850 promoter activation; HEK293 lucGAA850 FXN promoter luciferase reporter, 24 h; percent of 10 µM SAHA response; activation, % at 6 µM; 360,000 compounds, 0.56% hits;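 active means activation above the average of all compounds screened plus 3 SD, cutoff fixed separately per campaign, cut at about 7.5% in these data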;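 further: 0% = DMSO wells and 100% = 10 µM SAHA wells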
Rad51 HR inh: Rad51 (human) homologous recombination inhibition; inhibition, % at 10 µM; 200,000 compounds, 0.085% hits; hRad51 DNA strand exchange, fluorescence dequenching;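 active means inhibition above 40% at the single screening dose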;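 further: 0% = DMSO control wells and 100% = blanks with heterologous ssDNA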
Target sequence (Q06609 whole entry, looked up): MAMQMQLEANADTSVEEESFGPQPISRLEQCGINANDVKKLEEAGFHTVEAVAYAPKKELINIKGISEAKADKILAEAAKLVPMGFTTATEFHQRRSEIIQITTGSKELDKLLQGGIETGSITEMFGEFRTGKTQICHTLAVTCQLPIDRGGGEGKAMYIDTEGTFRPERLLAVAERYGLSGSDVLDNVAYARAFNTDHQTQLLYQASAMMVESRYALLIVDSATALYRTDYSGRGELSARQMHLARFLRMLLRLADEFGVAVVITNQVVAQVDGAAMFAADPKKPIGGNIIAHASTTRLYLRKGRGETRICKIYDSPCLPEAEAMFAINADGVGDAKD
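Material: Human Rad51 nucleoprotein filaments preassembled on unlabelled ssDNA | Also added: Labelled 47-mer dsDNA for strand exchange | Dosing: Single dose, 10 µM final compound | Schedule: 30-min compound preincubation and 15-min exchange, both room temperature | Technique: Fluorescence dequenching at 485/520 nm | Measure: Percent inhibition relative to plate controls and blanks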
H9c2 TAG inh: triacylglycerol accumulation inhibition; H9c2 cells, Nile Red lipid (TAG) fluorescence; cells loaded with 200 µM oleic acid; inhibition, % at 12.5 µM; 230,000 compounds, 0.66% hits; AID 651582;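 active means pattern-corrected inhibition of lipid staining of at least 50% with the nuclear-stain viability signal not falling by more than 50%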;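 further: 0% = DMSO wells and 100% = triacsin C control wells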
ABHD5-PLIN5 inh: inhibitors of human ABHD5-perilipin-5 interaction; Q00G26+Q8WTS1; Split G. princeps luciferase complementation, luminescence, 4 h; inhibition, % at 4 µM; 360,000 compounds, 0.78% hits;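 active means inhibition above the mean inhibition across every tested compound plus 3 SD, cut at about 22% in these data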;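 further: 0% = DMSO only wells and the 100% control is not disclosed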
GAA30 counter: counter-screen for GAA850 frataxin promoter activators: GAA30 promoter activation. shares compounds with FXN GAA850 act. HEK293 lucGAA30 FXN promoter luciferase, 24 h; DMSO = 0%, 5 µM ipriflavone = 100%. activation, % at 6 µM. 1,900 compounds, 66% hits;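 active means mean activation above the mean of solvent-only control wells plus 3 SD, cut at about 22% in these data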;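 further: counterscreen of GAA850 promoter hits where activity marks nonselective or luminescence artifacts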
FXN GAA850 conf: confirmation of GAA850 frataxin (FXN) promoter activators; AID 588351; shares compounds with FXN GAA850 act; HEK293 lucGAA850 FXN promoter luciferase reporter, 24 h; 100% = activation by SAHA; activation, % at 6 µM; 1,900 compounds, 86% hits;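 active means mean activation above a set limit taken from the primary screen, cut at about 8% in these data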;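 further: 0% = DMSO wells and 100% = 10 µM SAHA wells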
Starred values were filed as active, the others as inactive; . = not tested or not shown.

SMILES	HIF activator	Hsp70 activator	FXN GAA850 act	Rad51 HR inh	H9c2 TAG inh	ABHD5-PLIN5 inh	GAA30 counter	FXN GAA850 conf
CCOC(=O)c1cnc(SCc2ccc(C)cc2)nc1N	-17.6	0.2	7.8*	3.9	-74.1	-2.9	85.7*	26.9*
CCCOc1ccc(-c2c(=O)n(O)c3ccccc3[n+]2[O-])cc1	5.0	.	11.0*	.	.	2.3	94.9*	30.6*
COc1ccc(-c2nc(Cn3c(SCc4ccc(C)cc4)nc4ccncc43)c(C)o2)cc1OC	2.2	0.3	3.3	-0.5	4.7	9.2	.	.
O=C(NNC(=S)Nc1ccc(Cl)cc1)c1cccs1	2.6	0.1	2.5	-1.8	3.4	4.5	.	.
COc1ccc(/C=C2\OC(=O)c3c(OC)cccc32)cc1OC	2.5	0.2	10.5*	.	.	6.4	111.4*	45.2*
CCCCNc1c(NC(C)=O)c(=O)oc2ccccc12	-0.1	-0.2	-0.5	19.4	6.2	2.1	.	.
COc1cc(/C=N/NC(=O)C(C)n2nnc3ccccc32)ccc1O (stereo unspecified)	0.3	-0.3	0.7	5.8	-6.4	-5.6	.	.
CC[C@]12c3[nH]c4ccccc4c3CCN1C(=O)C(CC(=O)NCC13CC4CC(CC(C4)C1)C3)C[C@@H]2C(=O)N1CCN(C(=O)C2CC2)CC1 (stereo partly specified)	.	.	9.0*	.	16.6	-7.2	-9.8	3.2
O=[N+]([O-])c1cccc(N/N=C/c2cccc(O)c2O)c1	4.2	-0.1	8.7*	-15.4	36.9	-0.2	67.3*	29.6*
CCO[C@H]1c2c(ccc3ccc(=O)oc23)OC(C)(C)[C@H]1O	.	.	-0.1	.	-10.9	8.5	.	.
Cc1ccccc1-c1ccc(C(=O)Nc2cccc(F)c2)o1	2.6	-0.1	7.7*	12.9	-9.6	14.0	57.3*	17.3*
Cn1cnc2cc(NC(=O)c3ccc(Cl)cc3)ccc21	3.2	0.4	9.3*	-9.7	5.9	3.8	95.3*	42.2*
Cc1ccc(/C=C/c2nc3ccccc3[nH]2)o1	0.0	-0.1	8.9*	-17.6	-5.7	11.1	114.0*	38.5*
Cc1c(C(=O)N2CCc3ccccc32)oc2c1C(=O)CC(C)(C)C2	.	0.7	11.1*	1.2	.	0.0	113.4*	40.1*
COC(=O)CCN1CCN(S(=O)(=O)c2ccc3c(c2)OCCO3)CC1	.	.	1.6	.	-17.6	-3.2	.	.
CCOC(=O)c1c(NC(=O)CN2C(=O)NC3(CCCCC3)C2=O)sc(C)c1-c1ccc(C)cc1	0.5	-0.2	3.8	7.0	.	10.3	.	.
CCc1nc2ccc(C(=O)NCCc3ccccn3)cn2c1N(CC)CCOC	.	.	0.9	.	9.5	8.4	.	.
COc1ccc(C2C(C#N)=C(C)NC3=C2C(=O)c2ccccc23)cc1 (stereo unspecified)	0.1	-0.3	-0.9	-0.9	.	-4.5	.	.
COc1ccccc1-c1ccc2c(c1)C(C)(Cc1cccc(F)c1)C(=O)N2 (stereo unspecified)	.	.	11.0*	.	-19.8	-6.6	17.1	12.2*
N#CCn1c(C2CCCCC2)nc2ccccc2c1=O	-0.8	-0.3	9.3*	5.7	-7.7	0.0	26.5*	14.3*
CN=C1SC(CC(=O)Nc2ccc(N3CCOCC3)cc2)C(=O)N1C (stereo unspecified)	0.3	-0.2	12.8*	.	.	3.9	15.1	3.4
Cc1ccc(NC(=O)c2cc(NC(=O)c3ccco3)ccc2N2CCOCC2)cc1	0.7	0.4	-0.7	-3.8	-4.1	2.3	.	.
Cc1noc(C)c1NC(=O)N1C[C@H](O)COC[C@H]2O[C@@H](CC(=O)NCC3CCCCC3)CC[C@@H]21	.	.	.	.	.	-4.4	.	.
Oc1ccc(-c2csc(Nc3ncccn3)n2)cc1O	1.8	0.8	15.8*	13.4	.	0.4	107.9*	45.1*
COc1ccc(N2C(=O)NC(NC(=O)C(C)(C)C)(C(F)(F)F)C2=O)cc1 (stereo unspecified)	-0.8	.	9.2*	.	.	1.5	-0.8	8.2*
Cc1cc(S(=O)(=O)N2CCN=C2c2ccccc2)c(C)cc1Cl	-0.2	-0.2	-0.6	1.8	-15.4	-8.4	.	.
CNc1ccc(Br)cc(C(=O)/C=C/c2ccc(OC)cc2OC)c1=O	-10.9	-0.3	0.6	-6.7	.	14.2	.	.
